Compounds with a hit are over-represented: about 2.6% of the library has one in this group of screens.
Xi reactivation: reactivates the inactive X chromosome in mouse fibroblasts; XiGFP mouse fibroblasts, % GFP-positive cells imaging, 3 d; cells co-treated with 5-aza-dC sensitizer; scaled so ellipticine positive control = 100%; activation, % at 7.58 µM; hit rate 0.055% among 360,000; AID 743238;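 active = mean normalized replicate activation at least 10% and every replicate at or above 10%; inconclusive = only one of the two criteria met; inactive = mean below 10% and not all replicates reach 10%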;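 also: 0% = median of on-plate neutral control wells and 100% = ellipticine 6 µM median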
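Assay system – SV40-immortalized XiGFP fibroblast cells, line 68-5-11 · Buffer or medium – DMEM supplemented with 5-aza-dC as sensitizing agent · Dosing – one concentration, pinned · Benchmarks – positive control ellipticine, 6 µM final · Times – 3 days compound exposure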
dFosB act: enhances mouse delta FosB homodimer DNA binding; purified delta FosB, TAMRA-CDK5 oligo fluorescence polarization; percent of positive-control signal above neutral wells; activation, % at 25 µM; hit rate 0.99% among 340,000; AID 493131;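 active = mean activation above about 17%, with every replicate also reaching it, limit read from the data, passing the limit was not always enough; inconclusive = only one of the two conditions met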
SR-BI uptake up: activators of SR-BI mediated HDL lipid uptake. CHO ldlA[mSR-BI] cells, DiI-HDL uptake fluorescence, 3 h; 100 = double the neutral-control signal. activation, % at 12.5 µM. hit rate 0.096% among 320,000. AID 504775;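 active = mean replicate activation of at least 60% and every replicate at or above 60%; inconclusive = mean or all-replicate condition met, but not both; inactive = mean below 60% and not all replicates reaching 60%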;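 also: 0% = median plate neutral-control signal and 100% = twice that signal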
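Material – SR-BI-overexpressing, LDLR-lacking CHO cells · Medium – BSA-supplemented, HEPES-buffered Ham's F12, pH 7.4 · Doses – single concentration · Times – compound with DiI-HDL co-incubation, 3 h at 37 °C · Measured by – bottom-read fluorescence, 550/595 nm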
PvdQ acylase: P. aeruginosa PvdQ acylase inhibition; purified PvdQ acylase, fluorescence plate reader; inhibition, % at 10 µM; hit rate 0.063% among 340,000; AID 488965; in the data active = inhibition above about 30%, passing the limit was not always enough; inconclusive = no clear call, values can overlap the other calls;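 also: 0% = vehicle neutral wells and 100% = reference inhibitor wells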
SR-BI HDL uptake: mouse SR-BI HDL lipid transfer inhibition; Q61009; ldlA[mSR-BI] CHO cells, DiI-HDL uptake fluorescence, 3 h; inhibition, % at 12.5 µM; hit rate 0.96% among 320,000; AID 488896;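 active = mean replicate inhibition of at least 70% and a set share of replicates each scoring 70 or more; inconclusive = meets just one of the two criteria; inactive = fails both criteria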;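 also: 0% = median of neutral control wells and 100% = median of positive control wells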
Target sequence (Q61009 whole entry, looked up): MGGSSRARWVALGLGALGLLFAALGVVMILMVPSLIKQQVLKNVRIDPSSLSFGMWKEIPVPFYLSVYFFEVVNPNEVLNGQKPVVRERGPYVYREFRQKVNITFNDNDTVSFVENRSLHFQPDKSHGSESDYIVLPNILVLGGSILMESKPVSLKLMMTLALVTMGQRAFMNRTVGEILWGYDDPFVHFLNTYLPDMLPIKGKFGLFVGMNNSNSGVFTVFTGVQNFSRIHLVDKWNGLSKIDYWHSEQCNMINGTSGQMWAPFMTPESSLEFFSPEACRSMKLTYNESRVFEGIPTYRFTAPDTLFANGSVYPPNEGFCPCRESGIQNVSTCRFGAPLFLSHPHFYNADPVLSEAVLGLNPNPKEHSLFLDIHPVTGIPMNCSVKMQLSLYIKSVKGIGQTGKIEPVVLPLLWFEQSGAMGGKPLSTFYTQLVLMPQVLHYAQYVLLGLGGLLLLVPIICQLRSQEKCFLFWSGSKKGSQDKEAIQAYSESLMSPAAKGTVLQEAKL
rRNA inh HTS: selective bacterial rRNA inhibition in E. coli; E. coli WT GFP vs humanized-ribosome RFP mutants, fluorescence, 24 h; active compounds read low; DMSO median 0, no signal -100; GFP signal change (wild-type ribosome), % (no concentration beside the values); hit rate 1.6% among 350,000;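 active = significant combined selectivity score with lowered wild-type GFP, culture density cut under 30%, mutant RFP and density less affected; inactive = any of these conditions unmet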
* hit, by the source's call; u = inconclusive; x = no result shown.

SMILES | Xi reactivation | dFosB act | SR-BI uptake up | PvdQ acylase | SR-BI HDL uptake | rRNA inh HTS
COc1ccc(N(CC(=O)Nc2cc(OC)ccc2OC)S(=O)(=O)c2c(C)nn(C)c2C)cc1 | 0 | -14 | -30 | -14 | 30 | 5
O=C(N[C@@H]1CC[C@@H](CCNS(=O)(=O)c2ccc(Cl)cc2)O[C@@H]1CO)c1cccnc1 | 0 | x | x | x | x | 1
CC(C)Sc1nc2c(c(=O)n1C)SC(C)C2 (configuration not stated) | 1 | -3 | 183* | -11 | -183 | x
O=S(=O)(Nc1ccc(N2CCCCC2)cc1)c1ccc(F)cc1 | 0 | x | x | x | x | -36*
CC(C)(C)C1CCC(=NOC(=O)c2ccc(F)cc2)CC1 (configuration not stated) | 0 | 1 | 10 | 30 | -10 | -41*
C[C@H]1CN([C@@H](C)CO)S(=O)(=O)c2ccc(/C=C/c3ccccc3)cc2O[C@H]1CN(C)C(=O)c1ccccc1 | 0 | x | x | x | x | -2
O=C(CN1CCCC1c1cccs1)N1CCN(S(=O)(=O)c2ccccc2)CC1 (configuration not stated) | 0 | -13 | -7 | -2 | 7 | -4
O=C(Nc1cccc(Cl)c1)N1C[C@@H]2[C@H](c3ccccc31)[C@@H](CO)N2C(=O)c1ccncc1 | 0 | x | x | x | x | -51
Cc1ccccc1NS(=O)(=O)c1cc(C(=O)Nc2cccnc2)ccc1C | 0 | -10 | -37 | -9 | 37 | -25
COc1ccc(NC(=O)c2cc3ccccc3o2)cc1OC | 0 | -5 | -33 | -17 | 33 | 1
Cc1cc(N2CCN(C(c3ccnc4ccccc34)c3nnnn3-c3c(C)cccc3C)CC2)c2ccccc2n1 (configuration not stated) | 0 | x | x | x | x | -26*
CC(C)C1CC(CCNCc2ccc3c(c2)OCO3)(c2ccccc2)CCO1 (configuration not stated) | 0 | -7 | x | 3 | x | -24*
O=C(c1ccccc1)N1N=C(c2cccs2)CC1c1ccccc1O (configuration not stated) | 0 | -5 | -3 | 9 | 3 | -21
COc1ccc(-n2c(C)cc(C=O)c2C)cc1Cl | x | -4 | -22 | -13 | 22 | x
COc1cc(NC(=O)c2ccc3c(c2)OCCO3)ccc1NC(=O)c1cccs1 | 0 | -4 | -74 | -8 | 74* | -6
Cc1oc(-c2ccc(Cl)cc2)cc1C(=O)/C(C#N)=C/Nc1ccccc1 | 0 | u | -14 | 6 | 14 | -25*
COCCCNC(=O)c1cc2c(-c3ccc(Cl)cc3)nn(C)c2s1 | 0 | -30 | -77 | 2 | 77* | -16
COC(=O)CCN(Cc1ccccc1)S(=O)(=O)c1ccccc1Br | 0 | -2 | 12 | -13 | -12 | -9
Cc1occc1C(=O)NNC(=O)Nc1ccc(Cl)c(Cl)c1 | 0 | -7 | -29 | -11 | 29 | -2
O=[N+]([O-])c1ccc(N2CCCC2)nc1 | 0 | -1 | -2 | 39* | 2 | 3
Cc1ccc(C)c(N(CC(=O)NC2CCCC2)C(=O)CCC(=O)Nc2cc(C)on2)c1 | 0 | -6 | x | 3 | x | 2
O=c1cc(N2CCOCC2)[nH]c(=O)n1Cc1ccc(F)cc1 | 0 | 6 | 231* | -11 | -231 | 7
Cn1ncc2c(O/N=C(\N)c3ccc(C(F)(F)F)cc3)ncnc21 | 0 | -24 | -17 | 1 | 17 | -17*
CO[C@H]1CN(C)C(=O)c2cc(NC(=O)Nc3cccc(F)c3)ccc2OC[C@@H](C)N(C(C)=O)C[C@@H]1C | 0 | x | x | x | x | -5
Cc1csc(Nc2ccc(Cl)cc2)n1 | 0 | 3 | 12 | -13 | -12 | 4
SMILES | Xi reactivation | dFosB act | SR-BI uptake up | PvdQ acylase | SR-BI HDL uptake | rRNA inh HTS
C[C@H](CO)N1C[C@H](C)[C@H](CN(C)S(C)(=O)=O)Oc2c(NC(=O)Nc3ccccc3)cccc2C1=O | 0 | x | x | x | x | 2
CCCC(=O)N1CCN(c2ccc(NC(=O)c3cc4ccccc4o3)cc2Cl)CC1 | x | -6 | -62 | -1 | 62 | x
CCN(CC)CCCNc1nc2cc(OC)c(OC)cc2c2nc(-c3ccccc3)nn12 | x | 181* | 17 | -1 | -17 | x
N/C(=N\OC(=O)Cc1ccccc1)c1ccccc1Cl | 0 | -4 | 0 | 3 | 0 | -17*
CCCCn1c(NC(=O)c2ccccc2Cl)c(C#N)c2nc3ccccc3nc21 | x | -11 | -10 | -5 | 10 | x
C[C@@H]1CC=CC[C@@H](c2cccc(Cl)c2)NC(=O)[C@@H](C)N(C)C(=O)c2ccccc2O1 (mixture of isomers) | 0 | x | x | x | x | -56
COc1ccc(NC(=O)C(=O)N/N=C/c2cc(C)n(-c3cccc(Cl)c3Cl)c2C)c(OC)c1 | x | -5 | -72 | 0 | 72* | x
O=C(Cc1ccc(NC(=O)C2CCCN(C(=O)C3CCCC3)C2)cc1)Nc1cccc(C(=O)N2CCCCC2)c1 (configuration not stated) | 0 | 2 | -73 | -5 | 73* | 3
CC(C)N(CCc1ccncc1)C(=S)Nc1cccc(Cl)c1 | 0 | 6 | x | -8 | x | -17*
CCOC(=O)c1ccc2nc(NC(NC(C)=O)(C(=O)OC)C(F)(F)F)sc2c1 (configuration not stated) | x | -5 | 12 | -7 | -12 | x
COCCCn1c(SCC(=O)Nc2ccc3c(c2)OCCO3)nnc1-c1ccoc1C | x | -1 | 12 | -13 | -12 | x
COc1ccc(-c2oc3ccc(-c4cc(OC)c(OC)c(OC)c4)cc3c2C(=O)c2ccc(OC)nc2)cc1 | 0 | 0 | -44 | -13 | 44 | 12
CN(C)C(=O)C[C@@H]1CC[C@H]2[C@@H](COc3ccc(NC(=O)C4CCCCC4)cc3C(=O)N2C)O1 | 0 | x | x | x | x | 0
Cc1ccnc(NC(=O)c2cccc(NC(=O)c3ccc(Cl)cc3)c2)c1 | 0 | -3 | -89 | 11 | 89* | -17
COC(=O)c1ccc(NC(=S)N2CCN(C)CC2)cc1 | 0 | -4 | 0 | -1 | 0 | -1
O=C(C1CCCCC1)N(CCN1CCCC1)c1nc2ccccc2s1 | x | -13 | 7 | -7 | -7 | 4
CC(=O)Nc1cccc(OCC(=O)Nc2cccc(S(=O)(=O)N3CCCC3)c2)c1 | 0 | -10 | 449* | -20 | -450 | -4
N#C/C(=C\c1cccc(O)c1)c1nc2ccccc2o1 | 0 | -7 | -24 | 3 | 24 | -18*
O=C(Nc1c(C(=O)N2CCOCC2)cnn1-c1ccccc1)c1ccccc1 | x | 4 | -8 | 3 | 8 | x
CN(Cc1ccccc1)C(=O)c1cccc(NC(=O)Cc2cccc(NC(=O)C3CCN(C(=O)C4CC4)CC3)c2)c1 | 0 | 4 | -16 | 13 | 16 | x
COc1ccc(-n2cc(-c3ccccc3)c3c(N4CC(C)OC(C)C4)ncnc32)cc1 (configuration not stated) | 0 | -20 | -76 | -14 | 76* | 3
